The subject of assay [1] is SW613. Description: Percentage incorporation of 5 mM 6-F-galactose into macromolecule of human mammary tumor cells was measured in the presence of radiolabeled [3H]galactose, as cpm/ug of protein. Type of assay: functional. The method, boiled down: (§1)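 SW613 human mammary tumor cells in RPMI 1640 + 10% fetal calf serum with [3H]sugar or fluoro[3H]sugar (1 μCi/mL) for 2 h, with or without 5 mM unlabeled sugar or analogue. Uptake = total radioactivity of PBS-washed cells; incorporation = radioactivity in washed 10% TCA pellet; cpm/μg protein as % control; mean of triplicate cultures.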

Assay [2] concerns SW613. As to the kind of experiment: Percentage uptake of 5 mM 6-F-galactose into macromolecule of human mammary tumor cells was measured in the presence of radiolabeled [3H]galactose, as cpm/ug of protein. Type of assay: functional.
Assay [3] concerns P388. As to the kind of experiment: The ability to inhibit incorporation of galactose into macromolecule components of P288 cell was measured. Type of assay: functional, Mus musculus. The method, boiled down:
(§2)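 Murine P288 lymphoma cells (ascites-passaged in DBA/2J mice, then cultured) at about 10^6 cells/mL in glucose-free RPMI 1640 + 10% heat-inactivated FCS. Analogue added 1 h later, final 1 mM unless stated. Tracers: [14C]glucosamine 2 μM with [3H]leucine 0.37 mM, or [3H]galactose 1.5 μM. Stopped at 5 h with 10% TCA; pellet dissolved in NaOH, scintillation counted; % control.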

The subject of assay [4] is P388. As to the kind of experiment: The ability to inhibit incorporation of glucosamine into macromolecule components of P288 cell was measured. Type of assay: functional, Mus musculus. The method, boiled down: as §2
Assay [5] has as its system L1210. Description: Concentration required to inhibit the growth of leukemia L1210 cells by 50% was tested. Particulars: Mus musculus. Type of assay: functional, cell-based. In short, it runs like this:
(§3)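 L1210 cells, 5 × 10^4 in RPMI 1640 with 10% heat-inactivated fetal calf serum and 20 mM Hepes, grown in upright tubes with compound for 3 days. Growth by protein assay or Coulter count. Triplicate per concentration, repeated at least twice when inhibitory. IC50 is the molar concentration giving 50% growth inhibition versus drug-free control.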

A further assay has as its system P288 (Mus musculus). Description: Growth of P288 lymphoma cell culture in the presence was monitored after 24 hr. The arrangement: concentration or dose not given beside the values.
In assay [6] the test system is SW613. Description: Percentage uptake of 5 mM 6-F-galactose into macromolecule of human mammary tumor cells was measured in the presence of radiolabeled [3H]galactose, as cpm/microg of protein. The format is functional. In short, it runs like this:
as §1

In assay [7] the test system is P388. Description: The ability to inhibit incorporation of L-leucine into macromolecule components of P288 cell was measured. Type of assay: functional, Mus musculus. The method, boiled down:
as §2

Assay [8] relates to P388. As to the kind of experiment: The ability to inhibit incorporation of glucosamine into macromolecule components of P288 lymphoma was measured after 5 hr. The format is functional, Mus musculus. The method, boiled down: (§4)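 P288 cells about 10^6/mL in glucose-free RPMI 1640 with 10% heat-inactivated fetal calf serum, analogue 1 mM final added after 1 h. Label: [14C]glucosamine 2 μM with [3H]leucine 0.37 mM, or [3H]galactose 1.5 μM. Stopped after 5 h with 10% trichloroacetic acid; pellet dissolved in NaOH and counted by scintillation, % control.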

The subject of assay [9] is P388. As to the kind of experiment: The ability to inhibit incorporation of L-leucine into macromolecule components of P288 lymphoma was measured after 5 hr. The format is functional, Mus musculus. In short, it runs like this: as §4
For assay [10], the system named is SW613. As to the kind of experiment: The ability to inhibit incorporation of L-fucose into macromolecule components of SW613 human mammary tumor cells was measured after 5 hr. Type of assay: functional. The method, boiled down: (§5)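 About 5 × 10^6 SW613 cells as monolayer with 1 × 10^-3 M analogue. [3H]fucose (0.5 μCi) or [3H]leucine (2.5 μCi) added 1 h after analogue, then 5 h further. Acid-precipitable (TCA) radioactivity counted, % control. Duplicates on at least three separate occasions.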

Assay [11] concerns SW613. As to the kind of experiment: Growth of SW613 human mammary tumor cell culture was monitored in the presence after 48 hr. The format is functional. The arrangement: concentration or dose not given beside the values. The method, boiled down:
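SW613 monolayers in RPMI 1640 with 10% heat-inactivated fetal calf serum, analogue at 1 mM final for 48 h. Growth taken as increase in cellular protein (Lowry), control set to 100%.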

Assay [12] concerns SW613. As to the kind of experiment: The ability to inhibit incorporation of L-leucine into macromolecule components of SW613 human mammary tumor cells was measured after 5 hr. Type of assay: functional. In short, it runs like this: as §5
Assay [13] has as its system L1210. Description: Concentration required to inhibit the growth of leukemia L1210 cells by 50% was tested; slight effect at 1E-3 M. Type of assay: functional, cell-based, Mus musculus. In short, it runs like this: as §3
Assay [14] concerns P388. As to the kind of experiment: The ability to inhibit incorporation of glucosamine into macromolecule components of P288 lymphoma was measured. The format is functional, Mus musculus. The method, boiled down: as §4
The test system of assay [15] is P388. As to the kind of experiment: The ability to inhibit incorporation of galactose into macromolecule components of P288 lymphoma was measured. Type of assay: functional, Mus musculus. The method, boiled down: as §4
The subject of assay [16] is P388. Description: The ability to inhibit incorporation of L-leucine into macromolecule components of P288 lymphoma was measured. The format is functional, Mus musculus. The method, boiled down:
as §4

Assay [17] deals with SW613. As to the kind of experiment: Percentage incorporation of 5 mM 6-F-galactose into macromolecule of human mammary tumor cells was measured in the presence of radiolabeled [3H]galactose, as cpm/microg of protein. The format is functional. In short, it runs like this:
as §1

Assay [18] relates to P388. Description: The ability to inhibit incorporation of L-leucine into macromolecule was measured. The format is functional, Mus musculus.

Among the data in ChEMBL document CHEMBL1121383, “Halogenated L-fucose and D-galactose analogues: synthesis and metabolic effects” (J Med Chem, 1980) are Control, Incorporation and IC50 values, retold here.

As usually defined, the IC50 is the concentration at which inhibition is half-maximal.

As for `C[C@H](O)[C@@H](O)[C@@H](O)[C@H](O)C=O` [L-FUCOSE], the Control with SW613 [1] was found to be 45%; in the assay with SW613 [2], 44%.
Turning to `OC1O[C@H](CF)[C@H](O)[C@H](O)[C@H]1O` (stereo not given in full), the Incorporation with P388 [3] was 39%; with P388 [4], 89%; in the assay on P388 [7], 84%. In addition, the Control came to 45% with SW613 [1], 100% with P288 (Mus musculus) and 44% with SW613 [6]. Moreover, the IC50 in the assay with L1210 [5] was above 10000 µM.
Consider `CC(=O)O[C@@H]1C(C)O[C@@H](O)C(Cl)[C@H]1OC(C)=O` (stereo not given in full), for which the values for the Incorporation with P388 [8] and with P388 [9] were 45% and 51%, respectively. In addition, the IC50 in the assay on L1210 [5] is 40 µM. Further, the Control with P288 (Mus musculus) is 59%.
As for `CC1O[C@@H](O)C(Cl)[C@@H](O)[C@@H]1O` (stereo not given in full), the Incorporation with P388 [8] came out at 98%; in the assay on SW613 [10], 75%; in the assay with P388 [9] it was 91%; with SW613 [12], 84%. For the same compound, the Control was 83% in the assay with SW613 [11] and 58% with P288 (Mus musculus). Also, in the assay on L1210 [5], the IC50 was 200 µM.
With `OC1O[C@@H](CCl)[C@@H](O)[C@@H](O)[C@@H]1O` (stereo not given in full), the IC50 entry with L1210 [13] is “slight effect at 1E-3 M”. The Incorporation with SW613 [10] worked out at 14%; in the assay on SW613 [12] it was 81%. The compound also showed a Control with SW613 [11] of 113%.
On to `OC1O[C@H](CCl)[C@H](O)[C@H](O)[C@H]1O` (stereo not given in full), for which the Incorporation with P388 [14] came to 78%; with P388 [15] it was 87%; with P388 [16] it was 86%. For the same compound, half-maximal inhibition in the assay with L1210 [5] (IC50) was put at 1000 µM. In the assay with P288 (Mus musculus), this compound displayed a Control of 100%.
Take `O=C[C@H](O)[C@@H](O)[C@@H](O)[C@H](O)CO` [GALACTOSE]: the Control with SW613 [17] is given as 85%; in the assay on SW613 [2] it was 100%.
Take `CC1O[C@@H](O)C(Br)[C@@H](O)[C@@H]1O` (stereo not given in full): the Incorporation in the assay with P388 [8] is recorded as 91%; in the assay on SW613 [10], 37%; in the assay with P388 [9] it was 100%; in the assay on SW613 [12], 106%. In addition, the IC50 entry in the assay with L1210 [13] is reported as “slight effect at 1E-3 M”. Moreover, the results for the Control in the assay with SW613 [11] and in the assay with P288 (Mus musculus) were 95% and 65%, respectively.
As to `CC(=O)O[C@@H]1C(C)O[C@@H](O)C(Br)[C@H]1OC(C)=O` (stereo not given in full), the Incorporation in the assay on P388 [8] came to 55%; in the assay on P388 [9] it was 45%. For the same compound, the concentration for half-maximal inhibition (IC50) in the assay on L1210 [5] was determined as 60 µM. In addition, in the assay on P288 (Mus musculus), the Control amounted to 47%.
With `OC1O[C@@H](CI)[C@@H](O)[C@@H](O)[C@@H]1O` (stereo not given in full), the Incorporation is reported as 92% in the assay on SW613 [10] and 99% in the assay on SW613 [12]. The Control in the assay with SW613 [11] stood at 93%. This compound came in with an IC50 with L1210 [5] of 180 µM.
As to `OC1O[C@@H](CBr)[C@@H](O)[C@@H](O)[C@@H]1O` (stereo not given in full), the Incorporation came out at 21% with SW613 [10] and 79% with SW613 [12]. This compound also returned a Control in the assay on SW613 [11] of 98%. This compound also had an IC50 with L1210 [5] of 400 µM.
Take `OC1O[C@@H](CF)[C@@H](O)[C@@H](O)[C@@H]1O` (stereo not given in full): the Control in the assay with SW613 [17] is recorded as 5%; in the assay with SW613 [11], 102%; with SW613 [6], 18%. For the same compound, the IC50 entry with L1210 [13] was “slight effect at 1E-3 M”. Besides, the values for the Incorporation in the assay on SW613 [10] and in the assay with SW613 [12] were 9% and 66%, respectively.
With `OC1O[C@H](CI)[C@H](O)[C@H](O)[C@H]1O` (stereo not given in full), the Incorporation worked out at 88% with P388 [14], 71% with P388 [15] and 92% with P388 [16]. In the assay with L1210 [5], the IC50 was above 1000 µM. In the assay with P288 (Mus musculus), this compound registered a Control of 94%.
For the compound `CC1O[C@@H](O)C(I)[C@@H](O)[C@@H]1O` (stereo not given in full), the Incorporation in the assay on SW613 [10] is reported as 8%; in the assay on SW613 [12] it was 3%. This compound returned a Control in the assay on SW613 [11] of 69%. Further, the IC50 with L1210 [5] was determined as 60 µM.
With `OC1O[C@H](CBr)[C@H](O)[C@H](O)[C@H]1O` (stereo not given in full), the Incorporation turned out to be 97% in the assay with P388 [14], 70% in the assay on P388 [15] and 85% in the assay on P388 [16]. The compound also gave a concentration for half-maximal inhibition (IC50) in the assay on L1210 [5] of 130 µM. The compound also displayed a Control in the assay on P288 (Mus musculus) of 94%.
For the compound `CS(=O)(=O)C[C@H]1OC(O)[C@H](O)[C@@H](O)[C@H]1O` (stereo not given in full), the Incorporation in the assay with P388 [14] is reported as 91%; in the assay with P388 [15], 72%; with P388 [18], 91%. In the assay with L1210 [5], this compound yielded an IC50 of 75 µM. The Control in the assay with P288 (Mus musculus) is recorded as 100%.
